Screening results (PubChem)
This is a sample that favours compounds with a hit; in the whole collection about 1.6% have one here.
NOD2-RIPK2 inh: inhibitors of human NOD2-RIPK2 interaction. 360,000 compounds, 0.38% hits. CHO BLA complementation NOD2-RIPK2, CCF4 ratio. AID 624267. inhibition, % at 4.98 µM. O43353; in the data active means inhibition above about 21%
Target sequence (O43353 whole entry, looked up): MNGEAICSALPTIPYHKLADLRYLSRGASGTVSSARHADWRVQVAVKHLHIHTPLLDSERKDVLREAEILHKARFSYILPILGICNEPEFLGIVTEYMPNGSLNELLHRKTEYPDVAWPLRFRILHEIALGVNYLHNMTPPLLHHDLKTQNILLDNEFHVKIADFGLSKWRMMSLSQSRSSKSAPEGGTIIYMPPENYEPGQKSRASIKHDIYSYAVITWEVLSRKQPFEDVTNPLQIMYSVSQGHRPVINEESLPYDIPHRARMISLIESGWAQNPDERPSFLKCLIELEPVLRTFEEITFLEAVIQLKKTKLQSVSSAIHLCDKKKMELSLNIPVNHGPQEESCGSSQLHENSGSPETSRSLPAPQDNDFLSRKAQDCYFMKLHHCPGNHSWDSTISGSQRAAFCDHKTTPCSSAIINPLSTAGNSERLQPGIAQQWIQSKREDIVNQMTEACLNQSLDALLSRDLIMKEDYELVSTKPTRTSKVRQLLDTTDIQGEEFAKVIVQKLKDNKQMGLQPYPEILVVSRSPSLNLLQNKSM
SR-BI DiI-HDL act: activators of SR-BI mediated HDL lipid uptake. CHO ldlA[mSR-BI] cells, DiI-HDL uptake fluorescence, 3 h; 100 = double the neutral-control signal. activation, % at 12.5 µM. 320,000 compounds, 0.096% hits;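 active means mean replicate activation of at least 60% and every replicate at or above 60%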
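System: LDL receptor-deficient CHO ldlA cells overexpressing murine SR-BI | Timing: 3 h uptake period with compound, 37 °C | Medium: HEPES-buffered (25 mM, pH 7.4) F12 plus 0.5% BSA | Dosing: Single-point compound dose | Signal: Bottom-read fluorescence, 550/595 nm | Read-out: Retained DiI signal reflecting DiI-HDL uptake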
TLR9-MyD88 inh: blocks human TLR9 binding to MyD88 | inhibition, % at 4.98 µM | 340,000 compounds, 0.21% hits | CHO BLA complementation TLR9-MyD88, CCF4 FRET ratio;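 active means inhibition above the mean over all tested compounds plus 3 SD, cut at about 21% in these data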
SR-BI HDL uptake: inhibitors of mouse SR-BI mediated HDL lipid uptake | 320,000 compounds, 0.96% hits | ldlA[mSR-BI] CHO cells, DiI-HDL uptake fluorescence, 3 h | AID 488896 | inhibition, % at 12.5 µM | Q61009;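 active means mean replicate inhibition of at least 70% and a set share of replicates each scoring 70 or more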
Lipid droplet: hepatic lipid droplet formation modulation; 240,000 compounds, 0.4% hits; AML12 mouse hepatocytes, oleate lipid droplets, BODIPY imaging; inhibition, % at 6.5 µM;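 active means lipid droplet intensity inhibited by at least 50%, with more than 500 cells counted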
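Test system: AML12 hepatocytes (mouse); reagent: oleate loading, 100 µM; dosing: one dose, 6.5 µM compound; incubation: overnight exposure; signal: fluorescence imaging, 20x objective, two fields per well; read-out basis: % inhibition of corrected integrated BODIPY droplet signal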
TLR4-MyD88 BLA: inhibitors of human TLR4-MyD88 binding; O00206+Q99836; HeLa CL3-4 TLR4/MyD88 BLA complementation, FRET ratio; inhibition, % at 8.4 µM; 200,000 compounds, 0.18% hits; AID 861; in the data active means inhibition above about 25%
A number is an active result; i = inactive; nt = no result shown.

SMILES	NOD2-RIPK2 inh	SR-BI DiI-HDL act	TLR9-MyD88 inh	SR-BI HDL uptake	Lipid droplet	TLR4-MyD88 BLA
Cn1c(-c2ccc(F)cc2)cnc1NCc1ccccc1F	i	i	i	88	i	nt
COc1ccc(CCNC(=O)c2cc(-c3ccncc3)nc3c(Cl)cccc23)cc1OC	i	i	i	i	nt	i
CCOC(=O)c1c(C)oc2cc3c(C(=O)OCC)c(C)oc3cc12	nt	nt	nt	nt	nt	i
CC(NC(=O)C12CC3CC(CC(C3)C1)C2)C(=O)N/N=C/C1=C(N2CCOCC2)C(=C\c2cccc([N+](=O)[O-])c2)/CC1 (stereo unspecified)	i	i	i	i	i	i
CSc1cccc(NC(=O)/C=C/c2cccc(Cl)c2)c1	i	i	i	75	i	i
O=C(NNC1=C(C(=O)C(F)(F)F)CCC1)c1cccc(Cl)c1	i	i	i	80	i	i
Cc1cccc(NC(=O)c2ccc(OCc3c(C)noc3C)cc2)c1	i	i	i	73	nt	nt
Cc1ccc(CNC(=O)CSc2nc3ccccc3[nH]2)cc1	i	i	i	i	i	nt
Cc1cc(C)nc(N/N=C/C2=C(N3CCOCC3)C(=C/c3ccccc3)/CC2)n1	i	i	i	90	i	i
Cc1ccc(Cn2ccsc2=NC(=O)COC(=O)c2ccc(NC(=O)CC#N)cc2)cc1	i	i	i	76.8	nt	nt
Cc1nc(NC(=O)/C=C/c2ccccc2)sc1C(=O)NCCO	i	i	i	i	i	i
CCOc1cccc(/C=N/NC(=S)Nc2cc(S(=O)(=O)N3CCOCC3)ccc2N2CCOCC2)c1O	i	i	i	94	i	i
NC(=S)N/N=C/c1ccc(-c2ccc(Cl)c(Cl)c2)o1	i	i	i	85.5	i	i
COc1ccc(-c2cc3cc(OC)c(OC)cc3c(C)n2)cc1	i	i	i	80	i	nt
CCc1nn(C(C)C(=O)NCCN2CCCCCC2)c(=O)c2cc3occc3n12 (stereo unspecified)	i	i	i	i	i	nt
CC(C)CC(=NNC(=O)c1ccncc1)c1cc(Cl)ccc1O	i	i	i	126.9	nt	nt
CCCc1sc(N/N=C/c2ccccn2)nc1-c1ccc(Br)cc1	i	i	i	71.8	i	i
O=C(Cn1nc(-c2ccccc2)ccc1=O)Nc1ccc(-n2cnnn2)cc1	i	116.2	i	i	i	nt
CC(C(=O)c1ccccc1)n1c(N2CCOCC2)nc2c1c(=O)n(C)c(=O)n2C (stereo unspecified)	i	62.7	i	i	nt	i
CCc1ccc(OCC(=O)Nc2ccc(N3CCN(C(=O)c4ccccc4)CC3)cc2)cc1	i	i	i	i	i	nt
O=C(NC1CCCc2c1cnn2-c1ccccc1F)c1ccccc1N1CCOCC1 (stereo unspecified)	i	nt	i	i	i	nt
COc1cccc(C(=O)N2N=C(c3ccccn3)CC2(O)C(F)(F)F)c1 (stereo unspecified)	i	240.5	i	i	i	nt
CC(C)CN(C1CCS(=O)(=O)C1)S(=O)(=O)c1ccc(C(C)C)cc1 (stereo unspecified)	i	i	i	i	nt	nt
COc1ccc([N+](=O)[O-])cc1NC(=O)c1ccccc1SC	i	i	i	77.3	i	i
Cc1ccccc1-c1nc(CN2CCC(C(=O)NC3CC3)CC2)c(C)o1	i	i	i	i	i	nt
SMILES	NOD2-RIPK2 inh	SR-BI DiI-HDL act	TLR9-MyD88 inh	SR-BI HDL uptake	Lipid droplet	TLR4-MyD88 BLA
O=C(Cn1cc2c(n1)CCCC2)Nc1cc(-c2cccc(Cl)c2)no1	i	i	i	i	i	i
COc1cc(-c2noc(-c3cccc(Cl)c3)n2)cc(OC)c1OC	i	i	i	76	i	i
CN(C)NC(=S)Nc1ccc2nc(-c3ccccn3)c(-c3ccccn3)nc2c1	i	i	i	i	i	i
CNC(=S)N/N=C/c1cc(Br)cc(Br)c1O	i	i	i	i	i	i
C=CCCC(=O)Nc1nc(C)c(-c2csc(Nc3ccc(Cl)cc3Cl)n2)s1	i	i	i	i	nt	i
Cc1ccc(NS(=O)(=O)c2cc(NC(=O)c3cc4c(s3)CCCC4)ccc2C)c(C)c1	i	i	i	83	i	i
CCOc1cccc(/C=N/NC(=O)c2ccc3c(c2)OCCO3)c1O	i	i	i	87	i	nt
